Measured values published in ChEMBL document CHEMBL4145669 (J Med Chem, 2018).
Square brackets hold non-standard residues; d marks the D form. Peptide text beside a SMILES is read from it. hPhe = N[C@@H](CCc1ccccc1)C(=O)O; Nle = CCCC[C@H](N)C(=O)O; Dap = NC[C@H](N)C(=O)O

What was measured:
[1] = biological target: Melanocyte-stimulating hormone receptor (Mus musculus, UniProt Q01727); experiment: Agonist activity at mouse MC1R expressed in HEK293 cells incubated for 2 hrs by AlphaScreen cAMP assay; assay type: functional, cell-based
Sequence of Melanocyte-stimulating hormone receptor (Q01727 whole entry): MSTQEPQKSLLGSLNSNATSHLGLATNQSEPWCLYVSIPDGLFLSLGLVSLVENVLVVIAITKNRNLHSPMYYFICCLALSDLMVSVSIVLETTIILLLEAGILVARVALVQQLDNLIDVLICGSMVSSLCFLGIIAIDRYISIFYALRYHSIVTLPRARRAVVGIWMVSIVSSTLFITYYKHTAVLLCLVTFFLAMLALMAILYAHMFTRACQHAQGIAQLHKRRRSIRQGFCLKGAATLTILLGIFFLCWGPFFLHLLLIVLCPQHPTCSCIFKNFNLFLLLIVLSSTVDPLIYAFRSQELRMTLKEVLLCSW
In short: (§1)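 HEK293 cells stably expressing mouse MC1R, about 90% confluent, were detached with Versene and suspended at 10,000 cells/μL in stimulation buffer (HBSS, 0.5 mM IBMX, 5 mM HEPES, 0.1% BSA, pH 7.4) with anti-cAMP acceptor beads. Compound was added for 2 h at room temperature in the dark, then donor beads/biotinylated cAMP in lysis buffer for 2 h, followed by AlphaScreen read. Doses went up to 100 μM in duplicate wells, ≥3 experiments. EC50 came from nonlinear regression, with efficacy as a percent of NDP-MSH.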

[2] = biological target: Melanocyte-stimulating hormone receptor (Mus musculus) (UniProt Q01727); experiment: Agonist activity at mouse MC1R expressed in HEK293 cells incubated for 2 hrs by AlphaScreen cAMP assay relative to NDP-MSH; assay type: functional, cell-based; in short: as §1
Sequence of Melanocyte-stimulating hormone receptor (Mus musculus) (Q01727 whole entry, looked up): as the sequence (Q01727 whole entry) above

Melanocortin receptor 5 = Melanocortin receptor 5 (Mus musculus, UniProt P41149); experiment: Inverse agonist activity at mouse MC5R expressed in HEK293 cells incubated for 2 hrs by AlphaScreen cAMP assay; assay type: functional, cell-based
Sequence of Melanocortin receptor 5 (P41149 whole entry): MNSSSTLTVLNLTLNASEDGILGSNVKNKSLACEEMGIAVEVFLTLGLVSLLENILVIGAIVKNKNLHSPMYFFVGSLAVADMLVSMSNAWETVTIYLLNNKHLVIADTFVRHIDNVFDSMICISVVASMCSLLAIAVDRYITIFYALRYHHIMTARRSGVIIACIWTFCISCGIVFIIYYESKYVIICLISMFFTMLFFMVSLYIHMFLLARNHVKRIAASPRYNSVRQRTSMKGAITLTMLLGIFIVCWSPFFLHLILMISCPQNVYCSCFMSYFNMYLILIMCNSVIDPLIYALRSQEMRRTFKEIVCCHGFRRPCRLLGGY
In short: (§2)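 In the mouse MC5R HEK293 stable line, cells in IBMX-containing stimulation buffer with anti-cAMP acceptor beads were exposed to compound at up to 100 μM for 2 h at room temperature in the dark. Donor beads/biotinylated cAMP were then added for 2 h before AlphaScreen reading. Signal was normalized to basal response to give a percent difference from basal. Duplicate wells, ≥3 independent experiments.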

[3] = biological target: Melanocortin receptor 5 (Mus musculus) (UniProt P41149); experiment: Inverse agonist activity at mouse MC5R expressed in HEK293 cells at 100 uM incubated for 2 hrs by AlphaScreen cAMP assay; assay type: functional, cell-based; in short: as §2
Sequence of Melanocortin receptor 5 (Mus musculus) (P41149 whole entry): as above

[4] = biological target: Melanocortin receptor 3 (Mus musculus) (UniProt P33033); experiment: Agonist activity at mouse MC3R expressed in HEK293 cells at 100 uM incubated for 2 hrs by AlphaScreen cAMP assay relative to untreated control; assay type: functional, cell-based
Sequence of Melanocortin receptor 3 (Mus musculus) (P33033 whole entry): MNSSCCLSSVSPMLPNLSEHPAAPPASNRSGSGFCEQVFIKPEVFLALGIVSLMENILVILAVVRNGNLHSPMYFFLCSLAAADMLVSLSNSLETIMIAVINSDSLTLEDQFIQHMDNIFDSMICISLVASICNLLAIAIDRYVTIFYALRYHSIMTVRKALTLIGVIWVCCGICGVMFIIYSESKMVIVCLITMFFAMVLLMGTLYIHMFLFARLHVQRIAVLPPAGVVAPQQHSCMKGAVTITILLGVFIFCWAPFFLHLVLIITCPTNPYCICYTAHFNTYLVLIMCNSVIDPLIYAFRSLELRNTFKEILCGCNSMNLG

[5] = biological target: Melanocortin receptor 4 (Mus musculus) (UniProt P56450); experiment: Agonist activity at mouse MC4R expressed in HEK293 cells at 100 uM incubated for 2 hrs by AlphaScreen cAMP assay relative to untreated control; assay type: functional, cell-based
Sequence of Melanocortin receptor 4 (Mus musculus) (P56450 whole entry): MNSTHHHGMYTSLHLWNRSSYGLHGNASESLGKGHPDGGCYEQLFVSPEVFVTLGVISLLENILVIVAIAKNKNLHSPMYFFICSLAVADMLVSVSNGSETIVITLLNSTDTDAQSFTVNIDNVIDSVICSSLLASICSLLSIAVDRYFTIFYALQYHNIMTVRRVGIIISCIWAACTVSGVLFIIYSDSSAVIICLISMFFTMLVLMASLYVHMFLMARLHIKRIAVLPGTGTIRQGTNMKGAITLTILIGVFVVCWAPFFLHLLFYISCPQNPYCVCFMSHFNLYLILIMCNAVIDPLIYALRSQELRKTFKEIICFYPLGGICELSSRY

Melanocortin receptor 3 = Melanocortin receptor 3 (Mus musculus, UniProt P33033); experiment: Antagonist activity at mouse MC3R expressed in HEK293 cells assessed as reduction in NDP-MSH-induced response incubated for 2 hrs by AlphaScreen cAMP assay based Schild analysis; assay type: functional, cell-based; conditions: read-out: pA2 (converted)
Sequence of Melanocortin receptor 3 (P33033 whole entry): as the sequence (P33033 whole entry) above

Melanocortin receptor 4 = Melanocortin receptor 4 (Mus musculus, UniProt P56450); experiment: Antagonist activity at mouse MC4R expressed in HEK293 cells assessed as reduction in NDP-MSH-induced response incubated for 2 hrs by AlphaScreen cAMP assay based Schild analysis; assay type: functional, cell-based; conditions: read-out: pA2 (converted)
Sequence of Melanocortin receptor 4 (P56450 whole entry): as the sequence (P56450 whole entry) above

Mus musculus = species on record: Mus musculus; experiment: Selectivity index, ratio of pA2 for antagonist activity at mouse MC3R expressed in HEK293 cells to pA2 for antagonist activity at mouse MC4R expressed in HEK293 cells; assay type: cell-based
[6] = biological target: Melanocyte-stimulating hormone receptor (Mus musculus) (UniProt Q01727); experiment: Agonist activity at mouse MC1R expressed in HEK293 cells at 100 uM incubated for 2 hrs by AlphaScreen cAMP assay relative to NDP-MSH; assay type: functional, cell-based; in short: as §1
[7] = biological target: Melanocortin receptor 4 (Mus musculus) (UniProt P56450); experiment: Potency index, ratio of pA2 for test compound to pA2 for AGRP for antagonist activity at mouse MC4R expressed in HEK293 cells assessed as reduction in NDP-MSH-induced response incubated for 2 hrs by AlphaScreen cAMP assay based Schild analysis; assay type: functional, cell-based

Row | Compound | EC50 [1] [nM] | Activity [2] [%] | EC50 (Melanocortin receptor 5) [nM] | Activity [3] [%] | Activity [4] [%] | Activity [5] [%] | Kb (Melanocortin receptor 3) [nM] | Kb (Melanocortin receptor 4) [nM] | Ratio (Mus musculus) | Activity [6] [%] | Ratio [7]
1 | N=C(N)NCCC[C@@H]1NC(=O)[C@@H]2CCCN2C(=O)[C@H]2CCCN2C(=O)[C@H](Cc2ccccc2)NC(=O)[C@H](CO)NC(=O)[C@H](CN)NC(=O)[C@H](Cc2ccccc2)NC(=O)[C@H](Cc2ccccc2)NC1=O | 600 | 85 | > 100000 | < 20 | < 20 | < 20 | 158 | 0.794 | 170 |  | 
2 | C[C@@H]1NC(=O)[C@H](CN)NC(=O)[C@H](CCc2ccccc2)NC(=O)[C@H](Cc2ccccc2)NC(=O)[C@H](CCCNC(=N)N)NC(=O)[C@@H]2CCCN2C(=O)[C@H]2CCCN2C(=O)[C@H](Cc2ccccc2)NC1=O | 560 | 70 | > 100000 | < 20 | < 20 | < 20 | 79.4 | 0.794 | 100 |  | 
3 | CCCC[C@@H]1NC(=O)[C@H](CO)NC(=O)[C@H](CC(N)=O)NC(=O)[C@H](Cc2ccccc2)NC(=O)[C@H](Cc2ccccc2)NC(=O)[C@H](CCCNC(=N)N)NC(=O)[C@@H]2CCCN2C(=O)[C@H]2CCCN2C1=O (cyclo(RFFNS[Nle][dP]P)) | 2600 | 75 |  | -35 | < 20 | < 20 | 251 | 3.16 | 79 |  | 
4 | CCCC[C@@H]1NC(=O)[C@H](C)NC(=O)[C@H](CCCNC(=N)N)NC(=O)[C@H](Cc2ccccc2)NC(=O)[C@H](Cc2ccccc2)NC(=O)[C@H](CCCNC(=N)N)NC(=O)[C@@H]2CCCN2C(=O)[C@H]2CCCN2C1=O (cyclo(RFFRA[Nle][dP]P)) | > 100000 |  | > 100000 | < 20 | < 20 | < 20 | 31.6 | 0.794 | 46 | < 20 | 
5 | CCCC[C@@H]1NC(=O)[C@H](CO)NC(=O)[C@H](CCCNC(=N)N)NC(=O)[C@H](Cc2ccccc2)NC(=O)[C@H](Cc2ccccc2)NC(=O)[C@H](CCCNC(=N)N)NC(=O)[C@@H]2CCCN2C(=O)[C@H]2CCCN2C1=O (cyclo(RFFRS[Nle][dP]P)) | > 100000 |  | > 100000 | < 20 | < 20 | < 20 | 79.4 | 0.251 | 320 | < 20 | 
6 | CCCC[C@@H]1NC(=O)[C@H](CO)NC(=O)[C@H](CN)NC(=O)[C@H](Cc2ccccc2)NC(=O)[C@H](Cc2ccccc2)NC(=O)[C@H](CCCNC(=N)N)NC(=O)[C@@H]2CCCN2C(=O)[C@H]2CCCN2C1=O (cyclo(RFF[Dap]S[Nle][dP]P)) | > 100000 |  | > 100000 | < 20 | < 20 | < 20 | 316 | 0.794 | 430 | < 20 | 
7 | CCCC[C@@H]1NC(=O)[C@H](CO)NC(=O)[C@H](CC(N)=O)NC(=O)[C@H](CCc2ccccc2)NC(=O)[C@H](Cc2ccccc2)NC(=O)[C@H](CCCNC(=N)N)NC(=O)[C@@H]2CCCN2C(=O)[C@H]2CCCN2C1=O (cyclo(RF[hPhe]NS[Nle][dP]P)) | > 100000 |  | > 100000 | < 20 | < 20 | < 20 | 501 | 0.631 | 790 | < 20 | 3 to 6
8 | CCCC[C@@H]1NC(=O)[C@H](C)NC(=O)[C@H](CCCNC(=N)N)NC(=O)[C@H](CCc2ccccc2)NC(=O)[C@H](Cc2ccccc2)NC(=O)[C@H](CCCNC(=N)N)NC(=O)[C@@H]2CCCN2C(=O)[C@H]2CCCN2C1=O (cyclo(RF[hPhe]RA[Nle][dP]P)) | > 100000 |  | > 100000 | < 20 | < 20 | < 20 | 31.6 | 1.58 | 19 | < 20 | 
9 | CCCC[C@@H]1NC(=O)[C@H](C)NC(=O)[C@H](CN)NC(=O)[C@H](CCc2ccccc2)NC(=O)[C@H](Cc2ccccc2)NC(=O)[C@H](CCCNC(=N)N)NC(=O)[C@@H]2CCCN2C(=O)[C@H]2CCCN2C1=O (cyclo(RF[hPhe][Dap]A[Nle][dP]P)) | > 100000 |  | > 100000 | < 20 | < 20 | < 20 | 200 | 0.794 | 250 | < 20 | 
10 | CCCC[C@@H]1NC(=O)[C@H](CO)NC(=O)[C@H](CN)NC(=O)[C@H](CCc2ccccc2)NC(=O)[C@H](Cc2ccccc2)NC(=O)[C@H](CCCNC(=N)N)NC(=O)[C@@H]2CCCN2C(=O)[C@H]2CCCN2C1=O (cyclo(RF[hPhe][Dap]S[Nle][dP]P)) | > 100000 |  | > 100000 | < 20 | < 20 | < 20 | 200 | 0.316 | 630 | < 20 | 3 to 6
